ChEMBL document CHEMBL1649518, “Safety and outcomes of open-label deferasirox iron chelation therapy for mucormycosis” (Antimicrob Agents Chemother, 2009)

Assays:
Type in all cases: organism-based
Parameters in all cases: route oral
Details in all cases: in vivo, 336 h
Homo sapiens [1] = test: Toxicity in patient with mucormycosis assessed as hemoglobin level at 5 to 20 mg/kg/day, po for 14 days (reference value: 9 mg/dl)
How it was run: (§1)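 Open-label deferasirox given to patients with mucormycosis. One patient with coexisting hepatic disease received 5 mg/kg of body weight/day for 20 days. Laboratory values were reported as medians (interquartile range) at diagnosis, at start of deferasirox, at end of deferasirox, and at a final time point.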

Homo sapiens [2] = test: Toxicity in patient with mucormycosis assessed as platelet count at 5 to 20 mg/kg/day, po for 14 days (reference value: 217/uL); how it was run: as §1
Homo sapiens [3] = test: Toxicity in patient with mucormycosis assessed as WBC count at 5 to 20 mg/kg/day, po for 14 days (reference value: 8.1/uL); how it was run: as §1
Homo sapiens [4] = test: Toxicity in patient with mucormycosis assessed as alkaline phosphatase level at 5 to 20 mg/kg/day, po for 14 days (reference value: 126 U/l); how it was run: as §1
Homo sapiens [5] = test: Toxicity in patient with mucormycosis assessed as glucose level at 5 to 20 mg/kg/day, po for 14 days (reference value: 131 mg/dl); how it was run: as §1
Homo sapiens [6] = test: Toxicity in patient with mucormycosis assessed as aspartate transaminase level at 5 to 20 mg/kg/day, po for 14 days (reference value: 27 U/l); how it was run: as §1
Homo sapiens [7] = test: Toxicity in patient with mucormycosis assessed as creatinine level at 5 to 20 mg/kg/day, po for 14 days (reference value: 1.6 mg/dl); how it was run: as §1
Homo sapiens [8] = test: Toxicity in patient with mucormycosis assessed as blood urea nitrogen level at 5 to 20 mg/kg/day, po for 14 days (reference value: 34 mg/dl); how it was run: as §1
Homo sapiens [9] = test: Toxicity in patient with mucormycosis assessed as absolute neutrophil count at 5 to 20 mg/kg/day, po for 14 days (reference value: 5.2/uL); how it was run: as §1
Homo sapiens [10] = test: Toxicity in patient with mucormycosis assessed as alanine transaminase level at 5 to 20 mg/kg/day, po for 14 days (reference value: 21 U/l); how it was run: as §1
Homo sapiens [11] = test: Toxicity in patient with mucormycosis assessed as total bilirubin level at 5 to 20 mg/kg/day, po for 14 days (reference value: 0.8 mg/dl); how it was run: as §1

O=C(O)c1ccc(-n2nc(-c3ccccc3O)nc2-c2ccccc2O)cc1 [DEFERASIROX]
Activity (Homo sapiens [1]): 9 g/dL
Activity (Homo sapiens [2]): 199 10^3 cells/µL
Activity (Homo sapiens [3]): 10.8 10^3 cells/µL
Activity (Homo sapiens [4]): 314 U/L
Activity (Homo sapiens [5]): 104 mg/dL
Activity (Homo sapiens [6]): 28 U/L
Activity (Homo sapiens [7]): 1.9 mg/dL
Activity (Homo sapiens [8]): 43 mg/dL
Activity (Homo sapiens [9]): 5.4 10^3 cells/µL
Activity (Homo sapiens [10]): 49 U/L
Activity (Homo sapiens [11]): 0.6 mg/dL
